Screening data deposited in PubChem by several laboratories.
STAT1 blocker: STAT1 signaling inhibition; NIH 3T3 STAT1-luciferase reporter, IFN-gamma, luminescence; inhibition, % at 5.5 µM; 200,000 tested, 0.35% active; AID 920;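 active = inhibition above a set limit, the mean inhibition across all tested compounds plus 3 SD, cut at about 34% in these data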;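 also: 0% = IFN-gamma with DMSO and 100% = IFN-gamma with 300 µM nifuroxazide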
STAT3 activator: activators of IL-6 induced STAT3 signaling | U3A cells, IL-6 STAT3-luciferase reporter, luminescence; 100% = signal with IL-6 EC80 alone | activation (% of control), % at 5.6 µM | 190,000 tested, 0.91% active | AID 871;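 active = activation above the screen-wide mean of compound activation plus 3 SD, cut at about 130% in these data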;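 also: 0% = background luminescence of wells with medium and substrate only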
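system = STAT3-luciferase reporter U3A cells | reagent = IL-6 stimulus at 33 ng/mL final | timing = 1 h compound pre-exposure, 6 h IL-6 stimulation, 37 °C | measured by = luminescence | evaluation = % activation versus median of IL-6-stimulated wells | control set = IL-6-only wells as 100% reference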
APP 5'UTR act: activates APP 5'UTR luciferase reporter; SH-SY5Y APP 5'UTR luciferase reporter, luminescence; zero percent = DMSO vehicle wells; 190,000 tested, 1% active; activation, % at 2 µM;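 active = activation above a set limit, based on mean plus 3 SD of controls, cut at about 140% in these data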
STAT3 inh: inhibitors of IL-6 induced STAT3 signaling; U3A cells, IL-6 STAT3-luciferase reporter, luminescence; host cell line lacks STAT1; inhibition, % at 5.5 µM; 190,000 tested, 0.89% active; AID 862;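 active = inhibition above the mean inhibition across all screened compounds plus 3 SD, cut at about 44% in these data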;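 also: 0% = DMSO only wells and 100% = 100 µM nifuroxazide control wells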
NF-kB neuron act: compounds increasing NF-kB expression in human neuronal cells; NF-kB reporter expression; stronger effect = higher value; fold change at 12.5 µM; 190,000 tested, 1.6% active; AID 1239; in the data active = fold change above about 3.3
STAT1 activator: increases IFN-gamma driven STAT1 reporter signal; NIH 3T3 STAT1-luciferase reporter, luminescence; 100% = IFN-gamma alone, no compound; activation (% of control), % at 5.5 µM; 200,000 tested, 2.6% active; AID 932;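 active = activation above the screen-wide mean activation plus 3 SD, cut at about 130% in these data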;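 also: raw ratio to IFN-gamma control signal so 100% means no change and 0% no light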
* hit, by the source's call. This is a sample that favours compounds with a hit; in the whole collection about 4.9% have one here.

SMILES | STAT1 blocker | STAT3 activator | APP 5'UTR act | STAT3 inh | NF-kB neuron act | STAT1 activator
O=C(CCCCCNc1nc(=S)[nH]c2ccccc12)NCCC1=CCCCC1 | -7 | 107 | 1 | -6 | 0.9 | 104
Cc1cc(C)cc(NC(=O)CN2CCN(CCN=CC3=C(O)CC(c4ccc(Cl)cc4)CC3=O)CC2)c1 (stereo not given) | -1 | 106 | -2 | -1 | 0.92 | 101
Cc1cc(N2CCC(C)CC2)n2ncc(-c3ccccc3)c2n1 | -35 | 79 | 194* | 29 | 0.8 | 132*
c1ccc(NC2=Nc3ccccc3CS2)cc1 | -41 | 104 | 113 | 2 | 3.6* | 138*
CCOC(=O)N1CCN(c2nc(C)cc(C(F)(F)F)n2)CC1 | 10 | 88 | 24 | 18 | 4.9* | 89
COC(=O)Nc1nc(-c2ccccc2)c(C(=O)c2ccc(Cl)cc2)s1 | 0 | 96 | -9 | 5 | 1.4 | 100
O=C(Nc1ccc2nsnc2c1)C1CC1 | -6 | 88 | -2 | 16 | 0.97 | 104
O=C(Nc1ccc2nsnc2c1)NC1CCCCC1 | -34 | 107 | 92 | -8 | 3.8* | 131*
O=C(Nc1cnc2ccccn2c1=O)c1ccc(Cl)cc1 | -33 | 109 | 19 | -8 | 2.4 | 130*
O=C(Nc1ccc(C(=O)O)cc1)/C(=C/c1ccc2c(c1)OCO2)NC(=O)c1cccc(Br)c1 | 5 | 101 | -26 | 4 | 1.3 | 97
CCOC(=O)c1ccc(N=Nc2c(C)c(C#N)c(O)[nH]c2=O)cc1 | -1 | 106 | 135* | 2 | 3.6* | 101
O=C(NC1CCCCCC1)c1cccc(N2CCCC2=O)c1 | -32 | 94 | 118 | 13 | 3.3 | 130*
Cc1ccccc1C1=NC(C(F)(F)F)(C(F)(F)F)c2c(n(C)c(=O)n(C)c2=O)N1 | 3 | 105 | 19 | -3 | 0.71 | 97
Cc1ccc(S(=O)(=O)NNC(=O)CCCCC(=O)NNS(=O)(=O)c2ccc(C)cc2)cc1 | -2 | 97 | -1 | 5 | 1.1 | 101
CCn1c(C(=O)OC)cc2c1ccn2-c1ccc(F)cc1 | -48 | 95 | 80 | 10 | 2.8 | 144*
CCOc1ccc2nc(NC(=O)Cc3cccs3)sc2c1 | -31 | 108 | 47 | -3 | 2.2 | 129*
COc1ccc(CCNCc2ccc(OCC(=O)N3CCCCC3)c(OC)c2)cc1OC | -9 | 98 | 1 | 9 | 1 | 107
Cc1cc(C)cc(NC(=O)c2ccccc2CC[N+](=O)[O-])c1 | -8 | 109 | 9 | -8 | 1.1 | 107
c1ccc(CNc2ncnc3c2oc2ccccc23)nc1 | -35 | 108 | 55 | -4 | 1.3 | 132*
CCCCC(=O)Nc1cccc(-c2nnc(-c3ccccc3)o2)c1 | -23 | 79 | 28 | 28 | 0.77 | 117
COc1ccc(N/C=C2\CCOC2=O)cc1 | 11 | 96 | 22 | 10 | 0.99 | 91
Cc1ccc([N+](=O)[O-])cc1-c1ccc(/C=C(\C#N)c2[nH]nc(N)c2C#N)o1 | -45 | 111 | 42 | -13 | 1.4 | 140*
Cc1ccc(-c2nnc(Sc3nc4ccccc4o3)c3ccccc23)cc1 | 1 | 101 | 38 | 6 | 4.9* | 99
COc1cc(C(=O)OCC(=O)NC2CCS(=O)(=O)C2)ccc1OCc1c(C)noc1C (stereo not given) | 1 | 97 | -6 | 6 | 1.1 | 99
CC(C)(C)c1ccc(C(=O)NCc2ccccc2)cc1 | -23 | 114 | 58 | -12 | 2.4 | 119
SMILES | STAT1 blocker | STAT3 activator | APP 5'UTR act | STAT3 inh | NF-kB neuron act | STAT1 activator
CC(C)(C)c1ccc(C(=O)Nc2cccc([N+](=O)[O-])c2)cc1 | -34 | 102 | 137* | -4 | 7.6* | 135*
COC(=O)c1scc(C)c1-n1ccc(C(=O)C(=O)N(C)C)c1 | -1 | 105 | 6 | -3 | 0.87 | 100
CCNc1nc(NCC)nc(N/N=C/c2ccc(Br)cc2)n1 | -4 | 84 | -1 | 24 | 1.2 | 102
c1ccn2c(c1)nc1c2nc2ccccn21 | -27 | 96 | 22 | 11 | 2 | 126
CC1(C)Cc2c(sc(NC(=O)c3ccc(Br)o3)c2C#N)CO1 | -35 | 106 | 88 | -3 | 3 | 133*
Cc1ccc(-n2nc(C)cc2Nc2ncc(Cl)cc2Cl)cc1 | 4 | 135* | -29 | -48 | 1 | 96
O=C(NC1CCCCC1)c1noc2c1CCCCC2 | -54 | 106 | 131 | -1 | 1.4 | 149*
COc1cc(/C=N/NC(=S)NCCN2CCOCC2)ccc1O | 10 | 92 | 6 | 11 | 1.3 | 90
Oc1ccccc1-c1cc(-c2ccccc2Cl)[nH]n1 | -8 | 93 | 231* | 11 | 8.7* | 108
O=C(Nc1ccncc1)c1ccc(NS(=O)(=O)c2cccc(F)c2)cc1 | -2 | 104 | -2 | -8 | 0.82 | 102
Cc1cc(C)n2nc(-c3ccccc3)cc2n1 | -47 | 119 | 127 | -20 | 3.7* | 142*
Cc1cccc(-n2c(CCc3ccccc3)nnc2SCC(=O)c2ccccc2)c1 | 13 | 100 | -14 | -1 | 1.3 | 88
CC(C)Oc1ccc(NC(=O)Oc2ccccc2)cc1 | -33 | 111 | 1 | -8 | 1.1 | 130*
O=C(Nc1cccc(-c2nnc(-c3ccccc3)o2)c1)C1CCCCC1 | -36 | 79 | 20 | 26 | 1.4 | 141*
S=C(Nc1ccc2nsnc2c1)N1CCCCC1 | -36 | 97 | 65 | 2 | 2.6 | 132*
O=C(O)CCC(=O)Nc1ccccc1C(=O)NCc1ccccc1 | -2 | 101 | 20 | -4 | 1.1 | 102
O=C(COc1cccc2ccccc12)N/N=C/c1ccccc1OCc1ccc(C(=O)O)cc1 | -8 | 86 | 2 | 26 | 1.1 | 106
COc1ccc(/C=C/C2=CCN(Cc3ccc(OC)cc3)CC2)cc1 | 6 | 134* | -13 | -37 | 1.2 | 93
Cc1cccc(N2CC(=O)N(c3cccc(C)c3)CC2=O)c1 | 5 | 103 | 11 | 2 | 1.5 | 96
O=C(Nc1nc2ccc(Cl)cc2s1)C1CCCO1 (stereo not given) | -48 | 90 | 102 | 16 | 4.6* | 144*
CCOC(=O)Nc1nc(-c2ccccc2)c(C(=O)c2ccccc2)s1 | -2 | 107 | -94 | -11 | 3.6* | 102
O=C(CCCOc1ccc(Cl)cc1)N1CCOCC1 | -4 | 96 | 17 | 10 | 1.2 | 104
C/C(=N/OCc1ccc(Br)cc1)c1ccccn1 | -40 | 90 | 197* | 12 | 4* | 138*
CCC(=O)Nc1cccc(-c2nc3ccccc3o2)c1 | -10 | 95 | -13 | 8 | 1.5 | 109
